A word on the logP: it is a log measure of how a compound divides between an organic and an aqueous phase. Read a low logP as lower lipophilicity. The EC50 is the concentration needed to bring the measured effect to its halfway point. A word on the Ki: it is a dissociation constant, usually derived from enzyme kinetics or from competition with a known ligand.

Series [1] in a line: Lipophilicity, log P of the compound. To be noted: octanol/water. In kind it is physicochemical.
A further series concerns Mus musculus. The series is described as follows: Antinociceptive activity in C57BL/6 mouse assessed as increase in latency to tail withdrawal up to 10 mg/kg, ip administered at 30 mins interval measured during compound dosing by warm water tail withdrawal assay relative to control. The series is classed as functional. In short, it runs like this:
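Male C57BL/6 mice, 20–30 g, 8–16 weeks. Saline ip, baseline latency 30 min later; then cumulative ip doses 1, 3.2, 10 mg/kg in 5% DMSO/saline at 30 min intervals, latency read 30 min after each. Tail tip (2–3 cm) in 50°C water, 20 s cutoff; expressed as % MPE (MPE = 20 s).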

The target in series [2] is T1, Delta-type opioid receptor (Rattus norvegicus, UniProt P33533). In words: Agonist activity at rat delta opioid receptor expressed in rat C6 cell membranes assessed as stimulation of [35S]GTPgammaS binding measured after 1 hr. In kind it is functional. A general note: Binding of GTPγS marks nucleotide exchange on a G protein.
T1 sequence (P33533 whole entry): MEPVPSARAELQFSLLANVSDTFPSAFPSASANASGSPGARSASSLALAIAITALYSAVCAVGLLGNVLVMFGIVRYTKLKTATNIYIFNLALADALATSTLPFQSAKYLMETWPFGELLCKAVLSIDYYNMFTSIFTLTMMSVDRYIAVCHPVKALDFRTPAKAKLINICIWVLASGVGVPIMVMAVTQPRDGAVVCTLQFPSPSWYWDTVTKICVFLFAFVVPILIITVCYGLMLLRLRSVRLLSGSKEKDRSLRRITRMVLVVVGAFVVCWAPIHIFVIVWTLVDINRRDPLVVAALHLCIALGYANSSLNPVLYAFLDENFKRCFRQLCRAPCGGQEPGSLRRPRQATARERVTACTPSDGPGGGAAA
The target in series [3] is Mu-type opioid receptor (Rattus norvegicus) (UniProt P33535). In words: Agonist activity at rat mu opioid receptor expressed in rat C6 glioma cell membranes assessed as stimulation of [35S]GTPgammaS binding measured after 1 hr relative to DAMGO. In kind it is functional.
Chain of Mu-type opioid receptor (Rattus norvegicus) (P33535 whole entry): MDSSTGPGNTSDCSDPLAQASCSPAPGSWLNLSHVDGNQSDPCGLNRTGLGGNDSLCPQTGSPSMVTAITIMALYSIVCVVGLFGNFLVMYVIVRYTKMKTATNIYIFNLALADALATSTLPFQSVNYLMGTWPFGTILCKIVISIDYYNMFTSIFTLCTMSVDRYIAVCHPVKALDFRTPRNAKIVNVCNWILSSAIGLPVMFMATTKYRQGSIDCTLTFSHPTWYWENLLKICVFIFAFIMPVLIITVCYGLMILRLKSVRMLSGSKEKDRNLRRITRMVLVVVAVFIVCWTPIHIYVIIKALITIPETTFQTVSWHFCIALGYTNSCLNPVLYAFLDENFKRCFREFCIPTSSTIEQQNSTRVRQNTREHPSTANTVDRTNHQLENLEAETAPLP
In series [4] the target is T2, Kappa-type opioid receptor (Homo sapiens, UniProt P41145). The series is described as follows: Agonist activity at human kappa opioid receptor expressed in CHO cell membranes assessed as stimulation of [35S]GTPgammaS binding measured after 1 hr. The series is classed as functional.
T2 sequence (P41145 whole entry): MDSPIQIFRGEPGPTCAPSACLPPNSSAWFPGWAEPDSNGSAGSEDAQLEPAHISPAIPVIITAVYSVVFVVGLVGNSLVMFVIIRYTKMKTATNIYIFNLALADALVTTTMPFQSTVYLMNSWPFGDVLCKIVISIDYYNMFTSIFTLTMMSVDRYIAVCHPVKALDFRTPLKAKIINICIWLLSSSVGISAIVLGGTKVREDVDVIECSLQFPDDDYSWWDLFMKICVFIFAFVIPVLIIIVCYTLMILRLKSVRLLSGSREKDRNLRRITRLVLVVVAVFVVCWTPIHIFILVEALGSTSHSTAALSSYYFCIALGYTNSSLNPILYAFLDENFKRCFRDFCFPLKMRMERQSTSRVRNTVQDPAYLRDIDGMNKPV
Series [5] addresses Delta-type opioid receptor (Rattus norvegicus) (UniProt P33533). In words: Agonist activity at rat delta opioid receptor expressed in rat C6 cell membranes assessed as stimulation of [35S]GTPgammaS binding incubated for 1 hr relative to DPDPE. The series is classed as functional.
For the next series, the species on record is Rattus norvegicus. In words: Selectivity ratio of Ki for rat delta opioid receptor expressed in rat C6 cell membranes to Ki for rat mu opioid receptor expressed in rat C6 cell membranes. The series is classed as cell-based. In short, it runs like this:
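Competition binding against 0.2 nM [3H]-diprenorphine, using C6 membranes expressing rat MOR or rat DOR (20 μg protein/tube). Run in 50 mM Tris-HCl pH 7.4, 1 h at room temperature with shaking, then filtration and scintillation counting. Nonspecific binding with 10 μM naloxone.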

The target of series [6] is T1, Delta-type opioid receptor. In words: Displacement of [3H]diprenorphine from rat delta opioid receptor expressed in rat C6 cell membranes measured after 1 hr by liquid scintillation counting method. A general note: Displacement assays read how much labelled ligand stays bound in the presence of the test substance.
The target in series [7] is T2, Kappa-type opioid receptor. The series is described as follows: Agonist activity at human kappa opioid receptor expressed in CHO cell membranes assessed as stimulation of [35S]GTPgammaS binding to G protein incubated for 1 hr relative to U69,593. In kind it is functional.
The target in series [8] is T3, Mu-type opioid receptor (Rattus norvegicus, UniProt P33535). The series is described as follows: Displacement of [3H]diprenorphine from rat mu opioid receptor expressed in rat C6 cell membranes measured after 1 hr by liquid scintillation counting method. In short, it runs like this:
(§1)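 Competition with 0.2 nM [3H]-diprenorphine on membranes (20 μg protein/tube) from stably transfected cells in 50 mM Tris-HCl pH 7.4, 1 h at room temperature with shaking; GF/C filtration, three washes, scintillation counting. Nonspecific binding defined with 10 μM naloxone.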

Series [9] addresses T2, Kappa-type opioid receptor. In words: Displacement of [3H]diprenorphine from human kappa opioid receptor expressed in CHO cell membranes measured after 1 hr by liquid scintillation counting method. In short, it runs like this: as §1
The target of series [10] is T3, Mu-type opioid receptor. The series is described as follows: Agonist activity at rat mu opioid receptor expressed in rat C6 cell membranes assessed as stimulation of [35S]GTPgammaS binding measured after 1 hr. The series is classed as functional. In short, it runs like this: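 Membranes (10–20 μg protein/tube) from stably transfected cells incubated 1 h at 25°C in 50 mM Tris-HCl, 100 mM NaCl, 5 mM MgCl2, pH 7.4, with 0.1 nM [35S]-GTPγS, 30 μM GDP and varying test concentrations; filtration, scintillation counting.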

Active and inactive are the calls of the source. Some results are limits rather than exact numbers.

T3 sequence (P33535 whole entry): as the sequence (P33535 whole entry) above
Chain of Delta-type opioid receptor (Rattus norvegicus) (P33533 whole entry): as the sequence (P33533 whole entry) above

For the molecule `CC(=O)N1CC[C@@H](NC(=O)[C@@H](N)Cc2c(C)cc(O)cc2C)c2cc(Cc3ccc4ccccc4c3)ccc21`, in series [1], the logP was determined as 4.5.
For `Cc1cc(O)cc(C)c1C[C@H](N)C(=O)N[C@@H]1CCN(S(C)(=O)=O)c2ccc(Cc3ccc4c(c3)OCCO4)cc21.O=C(O)C(F)(F)F`, the MPE in the series on Mus musculus came out at 70%. The EC50 result in series [2] (c6) is “Not Active”; in series [4] (read-out: EC50), > 500 nM; on Mu-type opioid receptor [10], 9 nM. Further, the Efficacy in [3] is 47%; in series [7], 39%. Further, in series [1], the logP turned out to be 3. The Efficacy result in [5] was “inactive”. In the series filed under Rattus norvegicus, the Ratio Ki came to 21. Besides, the values for the Ki (in [6]; on Mu-type opioid receptor [8]; in [9]) were 1.5 nM, 0.07 nM and 46 nM, respectively.
For `Cc1cc(O)cc(C)c1C[C@H](N)C(=O)N[C@@H]1CCN(C(=O)c2ccccc2)c2ccc(Cc3cc4ccccc4o3)cc21.O=C(O)C(F)(F)F`, the MPE result in the series with Mus musculus is “inactive”. Moreover, the EC50 result in series [2] (c6) was “Not Active”; in [4] (cho), “Not Active”; on Mu-type opioid receptor [10], 12 nM. For the same molecule, the Efficacy in series [3] lay in the range of 58 to 64%. In series [1], this molecule showed a logP of 5.2. Besides, the Efficacy result in series [5] and in series [7] was “inactive” each time. Besides, the Ratio Ki in the series listed under Rattus norvegicus was determined as 2. Besides, the inhibitory constant (Ki) was found to be 0.64 nM in series [6], 0.35 nM on Mu-type opioid receptor [8] and 100 nM in [9].
Turning to `Cc1cc(O)cc(C)c1C[C@H](N)C(=O)N[C@@H]1CCNc2ccc(Cc3cnc4ccccc4c3)cc21.O=C(O)C(F)(F)F`, the MPE entry in the series on Mus musculus is “inactive”. For the same molecule, the concentration giving a half-maximal response (EC50) entry in series [2] (c6) is “Not Active”; in series [4] (cho) it was “Not Active”; at Mu-type opioid receptor [10], 2.2 nM. For the same molecule, the Efficacy in [3] came to 84%. Moreover, the logP in series [1] was 3.7. Besides, the Efficacy entry in [5] and in series [7] was “inactive” each time. Further, the Ratio Ki in the series listed under Rattus norvegicus is 15. Further, the inhibition constant Ki in series [6] was determined as 1.5 nM; on Mu-type opioid receptor [8], 0.1 nM; in [9], 16 nM.
As to `Cc1cc(O)cc(C)c1C[C@H](N)C(=O)N[C@@H]1CCN(S(C)(=O)=O)c2ccc(Cc3cnc4ccccc4c3)cc21.O=C(O)C(F)(F)F`, the MPE with Mus musculus came out at 50%. The EC50 entry is “Not Active” in series [2] (c6), “Not Active” in series [4] (cho) and 0.26 nM at Mu-type opioid receptor [10]. Further, in [3], the Efficacy was determined as 96%. This molecule came in with a lipophilicity (logP) in series [1] of 3.1. Besides, the Efficacy result in [5] and in series [7] was “inactive” in each case. In addition, the Ratio Ki in the series listed under Rattus norvegicus was 3. The inhibition constant Ki in series [6] was determined as 0.64 nM; on Mu-type opioid receptor [8], 0.23 nM; in series [9], 7 nM.
The molecule `Cc1cc(O)cc(C)c1C[C@H](N)C(=O)N[C@@H]1CCN(C(=O)C2CC2)c2ccc(Cc3ccccc3)cc21` returned a log partition coefficient (logP) in [1] of 3.9.
For the molecule `CC(=O)N1CC[C@@H](NC(=O)[C@@H](N)Cc2c(C)cc(O)cc2C)c2cc(Cc3ccc4c(c3)OCCO4)ccc21.O=C(O)C(F)(F)F`, the MPE in the series with Mus musculus was 75%. Also, the concentration giving a half-maximal response (EC50) result in [2] (c6) is “Not Active”; in series [4] (cho) it was “Not Active”; on Mu-type opioid receptor [10], 13 nM. In series [3], the Efficacy was found to be 45%. Also, in series [1], the logP was 3.1. The Efficacy result in series [5] and in [7] was “inactive” throughout. In the series listed under Rattus norvegicus, the Ratio Ki worked out at 2. In addition, the inhibition constant Ki in series [6] turned out to be 0.83 nM; at Mu-type opioid receptor [8] it was 0.38 nM; in series [9] it was 142 nM.
`Cc1cc(O)cc(C)c1C[C@H](N)C(=O)N[C@@H]1CCNc2ccc(CN3CCc4ccccc4C3)cc21.O=C(O)C(F)(F)F`: the MPE entry in the series on Mus musculus is “inactive”. Further, the EC50 result in series [2] (c6) is “Not Active”; in series [4] (read-out: EC50), 90 nM; on Mu-type opioid receptor [10], 0.4 nM. In addition, the Efficacy worked out at 105% in [3] and 25% in series [7]. Also, the log partition coefficient (logP) in series [1] was 3.7. Moreover, the Efficacy entry in series [5] is “inactive”. The values for the inhibition constant Ki (in series [6]; on Mu-type opioid receptor [8]; in [9]) were 3.1 nM, 0.03 nM and 2.2 nM, respectively.
For `Cc1cc(O)cc(C)c1C[C@H](N)C(=O)N[C@@H]1CCN(S(C)(=O)=O)c2ccc(Cc3cc4ccccc4o3)cc21.O=C(O)C(F)(F)F`, the MPE result in the series with Mus musculus was “inactive”. Moreover, the half-maximal effective concentration (EC50) entry was “Not Active” in series [2] (c6), > 500 nM in series [4] (read-out: EC50) and 0.34 nM on Mu-type opioid receptor [10]. Moreover, the Efficacy in series [3] was determined as 102%; in [7], 61%. This molecule also gave a logP in [1] of 3.8. Further, the Efficacy entry in [5] was “inactive”. Besides, the Ratio Ki in the series filed under Rattus norvegicus worked out at 20. The Ki in [6] is 1 nM; at Mu-type opioid receptor [8], 0.05 nM; in series [9] it was 8 nM.
`Cc1cc(O)cc(C)c1C[C@H](N)C(=O)N[C@@H]1CCN(C(=O)c2ccccc2)c2ccc(Cc3ccccc3)cc21` came in with a logP in series [1] of 4.6.
For the molecule `Cc1cc(O)cc(C)c1C[C@H](N)C(=O)N[C@@H]1CCN(C(=O)c2ccccc2)c2ccc(Cc3cnc4ccccc4c3)cc21.O=C(O)C(F)(F)F`, in the series with Mus musculus, the MPE turned out to be 100%. The half-maximal effective concentration (EC50) result in [2] (c6) was “Not Active”; in [4] (cho), “Not Active”; on Mu-type opioid receptor [10] it was 1 nM. Besides, the Efficacy in series [3] came to 43%. For the same molecule, the Ki in series [6] came to 0.74 nM; on Mu-type opioid receptor [8], 0.04 nM; in series [9], 100 nM. In addition, in [7], the Efficacy result was “inactive”.
`Cc1cc(O)cc(C)c1C[C@H](N)C(=O)N[C@@H]1CCN(C(=O)C2CC2)c2ccc(Cc3cc4ccccc4o3)cc21.O=C(O)C(F)(F)F`: the MPE entry with Mus musculus was “inactive”. For the same molecule, the 50% effective concentration (EC50) in [2] (read-out: EC50) was 3.7 nM; in series [4] (cho) it was “Not Active”; on Mu-type opioid receptor [10] it was 0.9 nM. The Efficacy turned out to be 89% in [3] and 52% in [5]. In series [1], this molecule registered a logP of 4.5. For the same molecule, the Ki in [6] worked out at 0.26 nM; at Mu-type opioid receptor [8], 0.05 nM; in [9], 98 nM. Besides, in [7], the Efficacy result was “inactive”.
As to `Cc1cc(O)cc(C)c1C[C@H](N)C(=O)N[C@@H]1CCNc2ccc(Cc3cc4ccccc4o3)cc21.O=C(O)C(F)(F)F`, in the series with Mus musculus, the MPE worked out at 50%. In addition, the results for the concentration for a half-maximal effect (EC50) entry (in series [2] (c6); in series [4] (cho); at Mu-type opioid receptor [10]) were “Not Active”, “Not Active” and 1.1 nM, respectively. For the same molecule, the Efficacy in series [3] worked out at 98%. Moreover, the logP in [1] was determined as 4.3. In addition, the Efficacy result in series [5] and in series [7] was “inactive” in each case. The Ratio Ki in the series filed under Rattus norvegicus turned out to be 44. Also, the Ki in series [6] was determined as 5 nM; in series [9], 40 nM.
As for `Cc1cc(O)cc(C)c1C[C@H](N)C(=O)N[C@@H]1CCNc2ccc(Cc3ccc4c(c3)OCCO4)cc21.O=C(O)C(F)(F)F`, the MPE entry in the series with Mus musculus is “inactive”. Also, the results for the EC50 result (in [2] (c6); in [4] (cho); on Mu-type opioid receptor [10]) were “Not Active”, “Not Active” and 7.3 nM, respectively. The Efficacy in series [3] came out at 88%. In [1], this molecule returned a lipophilicity (logP) of 3.5. Moreover, the Efficacy entry in [5] and in series [7] was “inactive” each time. The Ratio Ki in the series filed under Rattus norvegicus was 16.
`CC(=O)N1CC[C@@H](NC(=O)[C@@H](N)Cc2c(C)cc(O)cc2C)c2cc(Cc3ccccc3)ccc21`: the logP in series [1] is 3.4.
The molecule `Cc1cc(O)cc(C)c1C[C@H](N)C(=O)N[C@@H]1CCNc2ccc(Cc3ccc4ccccc4c3)cc21` displayed a lipophilicity (logP) in [1] of 4.9.

For the origin of these results see ChEMBL document CHEMBL4433205, “Dual Pharmacophores Explored via Structure-Activity Relationship (SAR) Matrix: Insights into Potent, Bifunctional Opioid Ligand Design” (J Med Chem, 2019).
